Assay results: PubChem BioAssay AID493091 (Sanford-Burnham Center for Chemical Genomics, 2011)
Among all 340,000 compounds or so, about 3,000 (0.88%) were called active.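 Rule for the calls: active = inhibition above about 50% at 20 µM (limit read from the data); inactive = the rest.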 The full list was thinned out, with actives kept by preference.

target: Carboxy-terminal domain RNA polymerase II polypeptide A small phosphatase 1 (Homo sapiens) (UniProt Q9GZU7); assay: inhibition of human SCP1 dephosphorylation activity – biochemical, colorimetric, uHTS, primary screen (AID 493091); settings: Recombinant Scp1, phosphopeptide, malachite green phosphate absorbance; at 20 µM; active compounds read high;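 note: plate controls were DMSO wells with enzyme for no effect and wells lacking enzyme for full effect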
In short: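 System: SCP-1 catalytic domain; Reagent: Phospho 17-mer peptide substrate; Doses: one concentration, 20 µM, with 1.0% DMSO; Incubation: 45 min room-temperature reaction, 5 min colour, 30 min stabiliser; Signal: Phosphate-binding colour reagent, absorbance read at 630 nm.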

Chain of Carboxy-terminal domain RNA polymerase II polypeptide A small phosphatase 1 (Homo sapiens) (Q9GZU7 76-261 limits assumed): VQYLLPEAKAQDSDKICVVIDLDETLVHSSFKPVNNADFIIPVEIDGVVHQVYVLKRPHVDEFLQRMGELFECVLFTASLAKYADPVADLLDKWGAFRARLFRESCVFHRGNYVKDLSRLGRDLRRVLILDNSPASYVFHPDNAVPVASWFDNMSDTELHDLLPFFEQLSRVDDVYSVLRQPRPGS

Compound | inhibition
CC1(C)CCc2nc(SCc3ccccc3)c(C#N)cc2C1 | -11.5% (inactive)
CSCCC(NS(=O)(=O)c1ccc(C)cc1)C(=O)N(C)CC(=O)Nc1ccccc1Br (stereo unspecified) | -5.24% (inactive)
O=C(NCc1cccc(Cl)c1)C1CCN(c2nnc(N3CCCC3=O)s2)CC1 | -6.55% (inactive)
COc1ccc(Cl)cc1C=CC=Nc1ccc(S(N)(=O)=O)cc1 | -0.31% (inactive)
CC1C(=O)N2CCCc3cc(S(=O)(=O)NCc4ccc(F)cc4)cc1c32 (stereo unspecified) | -5.8% (inactive)
Cc1cc(C)n2nc(SCC(=O)NC(=O)NCc3ccco3)nc2n1 | 7.37% (inactive)
O/N=C1\CC2(Cc3nonc31)OCCO2 | -5.88% (inactive)
COCCNC(=O)C(OC(=O)c1cccs1)c1ccc(F)cc1 (stereo unspecified) | -8.1% (inactive)
CC(NC(=O)COc1ccc(-c2ccccc2)cc1)C1CCCO1 (stereo unspecified) | -2.02% (inactive)
O=C(CCC(=O)N/N=C/c1ccc(Br)o1)N/N=C/c1ccc(Br)o1 | 55% (active)
COc1ccc(OC)c(S(=O)(=O)NCCC(C)C)c1 | -1.08% (inactive)
CN(C(=O)COC(=O)c1cc(-c2ccco2)nc2ccccc12)C1CCS(=O)(=O)C1 (stereo unspecified) | 88.8% (active)
Cc1cc(C(=O)OCC(=O)NCc2ccco2)c(C)n1-c1ccccc1 | 73.1% (active)
CCn1c(=S)sc2c(=O)n(CC(=O)Nc3cccc(Br)c3)c(C)nc21 | -11% (inactive)
Cc1ccccc1CSc1nnc(-c2ccccn2)n1N | -3.67% (inactive)
CC(Sc1nn(-c2ccc(Cl)cc2)c(=S)s1)C(=O)NCC1CCCO1 (stereo unspecified) | -9% (inactive)
O=C(CN1CCN(c2ccc(Cl)cc2)CC1)NCc1cccs1 | 3.78% (inactive)
O=C(N/N=C/c1ccc2c(c1)OCO2)C(=O)N1CCCC1 | -6.72% (inactive)
C=CCOc1c2ccc(C(=O)N(CC)c3ccc(OC)cc3)cc2nn1C | -2.27% (inactive)
C[n+]1ccc(C(=O)NCc2ccccc2)cc1 | 92.7% (active)
CCOc1cc(C(=O)O)ccc1OCCOc1ccccc1 | 6.63% (inactive)
Cc1ccc(S(=O)(=O)NCC(=O)N2CCOCCOCCOCCOCC2)cc1 | -7.08% (inactive)
CCOC(=O)CCCCCC(=O)Nc1ccc2c(c1)CC(=O)N([C@@H](C)CO)C[C@H](C)[C@@H](CN(C)Cc1ccccc1)O2 | -4.43% (inactive)
Cc1cccc2sc(N(CCCN(C)C)C(=O)CCS(=O)(=O)c3ccccc3)nc12 | 5.73% (inactive)
O=C(COC(=O)CCC(=O)c1cccs1)NCc1ccco1 | 96.1% (active)
Cc1ccc(-c2nc(CS(=O)CC(=O)N3CCN(c4ncccn4)CC3)c(C)o2)cc1 (stereo unspecified) | 13.2% (inactive)
